According to ChEMBL document CHEMBL1153533, “Phosphoramidate prodrugs of 2'-C-methylcytidine for therapy of hepatitis C virus infection” (J Med Chem, 2009):

Experiments:
Hepatitis C virus [1] = test: Antiviral activity against HCV infected in human HBI10A cells by subgenomic viral replicon assay; assay type: functional, organism-based, Hepacivirus hominis
[2] = Cytotoxicity against human HBI10A cells
[3] = Selectivity index, ratio of CC50 for human HBI10A cells to EC50 for HCV infected in human HBI10A cells
Method in brief: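 Subgenomic HCV replicon assay gives EC₅₀ (n = 2-9 independent determinations). CC₅₀ is the concentration cutting cell viability by 50%. SI = CC₅₀/EC₅₀.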

Hepatitis C virus [4] = test: Antiviral activity against HCV assessed as logarithmic reduction in plasma viral RNA at 1500 mg, po BID after 14 days; assay type: functional, Hepacivirus hominis
Hepatitis C virus [5] = test: Antiviral activity against HCV assessed as logarithmic reduction in plasma viral RNA at 1500 mg, QD after 14 days; assay type: functional, Hepacivirus hominis
Hepatocyte = test: Stability in cryopreserved primary human hepatocytes assessed as increase in intracellular nucleoside triphosphate formation by LC-MS/MS analysis; assay type: ADME, cell-based
[6] = Stability in human HBI10A cells assessed as intracellular nucleoside triphosphate AUC (0 to 24 hrs) at 100 uM by LC-MS/MS analysis
Hepatitis C virus [7] = test: Antiviral activity against HCV assessed as logarithmic reduction in plasma viral RNA at 800 mg, po BID after 14 days; assay type: functional, Hepacivirus hominis
Hepatitis C virus [8] = test: Antiviral activity against HCV infected in human HBI10A cells at 20 uM by subgenomic viral replicon assay; assay type: functional, Hepacivirus hominis
Hepacivirus hominis = test: Inhibition of HCV NS5B polymerase by cell-based assay
Liver [9] = test: Drug concentration in rat liver assessed as nucleoside triphosphate level at […], sc after 6 hrs; assay type: ADME, organism-based; settings: in vivo, read-out: Drug uptake
[10] = Drug concentration in hamster liver assessed as nucleoside triphosphate level at 1.5 umol/kg, sc after 6 hrs; settings: cricetinae, in vivo
[11] = Drug level in hamster liver assessed as nucleoside triphosphate level at 1 mg/kg, sc after 24 hrs; assay type: ADME, organism-based; design: dose 1 mg/kg, route subcutaneous; settings: cricetinae, in vivo, read-out: Drug uptake
Liver [12] = test: Drug level in rat liver assessed as nucleoside triphosphate level at 1 mg/kg, sc after 24 hrs; assay type: ADME, organism-based; design: dose 1 mg/kg, route subcutaneous; settings: in vivo, read-out: Drug uptake
[13] = Drug level in rabbit liver assessed as nucleoside triphosphate level at 1 mg/kg, sc after 24 hrs; assay type: ADME, organism-based, Oryctolagus cuniculus; design: dose 1 mg/kg, route subcutaneous; settings: in vivo, read-out: Drug uptake
Hamster = test: AUC (0 to 48 hrs) in hamster at 1 mg/kg, sc; assay type: ADME, organism-based, Plasma; design: time < 48 hr, dose 1 mg/kg, route subcutaneous; settings: cricetinae, in vivo

Work on `CCCCOC(=O)[C@H](C)NP(=O)(OC[C@H]1O[C@@H](n2ccc(N)nc2=O)[C@](C)(O)[C@@H]1O)Oc1cccc2ccccc12` (stereo partly specified) yielded an EC50 (Hepatitis C virus [1]; Hepatitis C virus, HBI10A) of 0.09 µM and a CC50 [2] of 9 µM.
With `COC(=O)[C@H](C)NP(=O)(OC[C@H]1O[C@@H](n2ccc(N)nc2=O)[C@](C)(O)[C@@H]1O)Oc1ccc(C(F)(F)F)cc1` (stereo partly specified) the EC50 (Hepatitis C virus [1]; Hepatitis C virus, HBI10A) was 9.6 µM, the “Ratio CC50/EC50” value [3] was over 5 and the CC50 [2] was over 50 µM.
In the case of `CCOC(=O)[C@H](C)NP(=O)(OC[C@H]1O[C@@H](n2ccc(N)nc2=O)[C@](C)(O)[C@@H]1O)Oc1ccc2c(ccn2C(=O)OC(C)(C)C)c1` (stereo partly specified), the EC50 (Hepatitis C virus [1]; Hepatitis C virus, HBI10A) is reported as 0.5 µM, the “Ratio CC50/EC50” value [3] is reported as 40 and the CC50 [2] is reported as over 20 µM.
For `COC(=O)[C@H](C)NP(=O)(OC[C@H]1O[C@@H](n2ccc(N)nc2=O)[C@](C)(O)[C@@H]1O)Oc1ccc(OC)cc1` (mixture of isomers), the EC50 (Hepatitis C virus [1]; Hepatitis C virus, HBI10A) was 3.7 µM, the “Ratio CC50/EC50” value [3] was over 13 and the CC50 [2] was over 50 µM.
In the case of `CCOC(=O)[C@H](C)NP(=O)(OC[C@H]1O[C@@H](n2ccc(N)nc2=O)[C@](C)(O)[C@@H]1O)Oc1cccc2ccccc12` (stereo partly specified), the EC50 (Hepatitis C virus [1]; Hepatitis C virus, HBI10A) is reported as 0.2 µM, the “Ratio CC50/EC50” value [3] is reported as 75 and the CC50 [2] is reported as 15 µM.
With `CC(C)C(=O)OC[C@H]1O[C@@H](n2ccc(N)nc2=O)[C@](C)(F)[C@@H]1OC(=O)C(C)C` [MERICITABINE] the Activity (Hepatitis C virus [4]) was 2.7.
For `CC(C)C(=O)OC[C@@]1(N=[N+]=[N-])O[C@@H](n2ccc(N)nc2=O)[C@H](OC(=O)C(C)C)[C@@H]1OC(=O)C(C)C` [BALAPIRAVIR], the Activity (Hepatitis C virus [5]) was 1.2.
In the case of `COC(=O)[C@H](Cc1ccccc1)NP(=O)(OC[C@H]1O[C@@H](n2ccc(N)nc2=O)[C@](C)(O)[C@@H]1O)Oc1ccc(Cl)cc1` (mixture of isomers), the EC50 (Hepatitis C virus [1]; Hepatitis C virus, HBI10A) is reported as over 20 µM and the CC50 [2] is reported as over 20 µM.
With `CCOC(=O)[C@H](Cc1c[nH]c2ccccc12)NP(=O)(OC[C@H]1O[C@@H](n2ccc(N)nc2=O)[C@](C)(O)[C@@H]1O)Oc1ccc(Cl)cc1` (single isomer, unassigned) the EC50 (Hepatitis C virus [1]; Hepatitis C virus, HBI10A) was 17 µM, the “Ratio CC50/EC50” value [3] was over 3 and the CC50 [2] was over 50 µM.
In the case of `CC(C)[C@H](N)C(=O)O[C@@H]1[C@@H](CO)O[C@@H](n2ccc(N)nc2=O)[C@]1(C)O` [VALOPICITABINE], the Activity (Hepatocyte) is reported as “Dose-dependent effect”, the EC50 (Hepatitis C virus [1]; Hepatitis C virus, HBI10A) is reported as 7.6 µM and the AUC [6] is reported as 70 µM·h. For the same compound, the “Ratio CC50/EC50” value [3] was over 13, the CC50 [2] was over 100 µM and the Activity (Hepatitis C virus [7]) was 1.2.
For `COC(=O)CCNP(=O)(OC[C@H]1O[C@@H](n2ccc(N)nc2=O)[C@](C)(O)[C@@H]1O)Oc1ccc(Cl)cc1` (mixture of isomers), the EC50 (Hepatitis C virus [1]; Hepatitis C virus, HBI10A) was over 20 µM and the CC50 [2] was over 20 µM.
For `CCOC(=O)[C@H](CC(C)C)NP(=O)(OC[C@H]1O[C@@H](n2ccc(N)nc2=O)[C@](C)(O)[C@@H]1O)Oc1ccc(Cl)cc1` (mixture of isomers), the EC50 (Hepatitis C virus [1]; Hepatitis C virus, HBI10A) was 7 µM, the “Ratio CC50/EC50” value [3] was over 7 and the CC50 [2] was over 50 µM.
`CCCOC(=O)[C@H](C)NP(=O)(OC[C@H]1O[C@@H](n2ccc(N)nc2=O)[C@](C)(O)[C@@H]1O)Oc1ccccc1` (stereo partly specified) showed an EC50 (Hepatitis C virus [1]; Hepatitis C virus, HBI10A) of 0.97 µM and a CC50 [2] of over 20 µM.
With `CCOC(=O)[C@H](C)NP(=O)(OC[C@H]1O[C@@H](n2ccc(N)nc2=O)[C@](C)(O)[C@@H]1O)OCC(Cl)(Cl)Cl` (stereo partly specified) the EC50 (Hepatitis C virus [1]; Hepatitis C virus, HBI10A) was 10 µM, the inhibition at 20 µM (Hepatitis C virus [8]) was 52% and the “Ratio CC50/EC50” value [3] was over 5. The CC50 [2] was over 50 µM.
Work on `CCOC(=O)[C@H](C)NP(=O)(OC[C@H]1O[C@@H](n2ccc(N)nc2=O)[C@](C)(O)[C@@H]1O)Oc1ccc(C[C@H](N)C(=O)OC)cc1` (stereo partly specified) yielded an EC50 (Hepatitis C virus [1]; Hepatitis C virus, HBI10A) of over 20 µM and a CC50 [2] of over 20 µM.
`C[C@@]1(O)[C@H](O)[C@@H](CO)O[C@H]1n1ccc(N)nc1=O` showed an Activity (Hepacivirus hominis) of 2 µM.
For `CCOC(=O)[C@H](C)NP(=O)(OC[C@H]1O[C@@H](n2ccc(N)nc2=O)[C@](C)(O)[C@@H]1O)Oc1ccc(Cl)cc1` (single isomer, unassigned), the EC50 (Hepatitis C virus [1]; hbi10a) was 7.9 µM.
Work on `CCCC(CCC)C(=O)OCCNP(=O)(O)OC[C@H]1O[C@@H](n2ccc(N)nc2=O)[C@](C)(O)[C@@H]1O` yielded a concentration (Liver [9]) of 36 µM and a Drug uptake [10] of 13 µM.
For `CCOC(=O)[C@H](C)NP(=O)(OC[C@H]1O[C@@H](n2ccc(N)nc2=O)[C@](C)(O)[C@@H]1O)Oc1cc(C)c(Cl)cc1C(C)C` (stereo partly specified), the EC50 (Hepatitis C virus [1]; Hepatitis C virus, HBI10A) was 0.19 µM, the “Ratio CC50/EC50” value [3] was 47 and the CC50 [2] was 9 µM.
For `CCOC(=O)[C@H](C)NP(=O)(OC[C@H]1O[C@@H](n2ccc(N)nc2=O)[C@](C)(O)[C@@H]1O)Oc1ccccc1C(=O)OC` (mixture of isomers), the EC50 (Hepatitis C virus [1]; Hepatitis C virus, HBI10A) was 11 µM, the “Ratio CC50/EC50” value [3] was over 5 and the CC50 [2] was over 50 µM.
Compound `CCOC(=O)[C@H](C)NP(=O)(OC[C@H]1O[C@@H](n2ccc(N)nc2=O)[C@](C)(O)[C@@H]1O)Oc1ccc(Cl)cc1` (stereo partly specified) has an EC50 (Hepatitis C virus [1]; hbi10a) of 1 µM and a CC50 [2] of over 20 µM.
With `CCCC[C@H](NP(=O)(OC[C@H]1O[C@@H](n2ccc(N)nc2=O)[C@](C)(O)[C@@H]1O)Oc1ccc(Cl)cc1)C(=O)OCC` (mixture of isomers) the EC50 (Hepatitis C virus [1]; Hepatitis C virus, HBI10A) was 1.5 µM, the “Ratio CC50/EC50” value [3] was over 13 and the CC50 [2] was over 20 µM.
For `COC(=O)[C@@H](C)NP(=O)(OC[C@H]1O[C@@H](n2ccc(N)nc2=O)[C@](C)(O)[C@@H]1O)Oc1ccc(Cl)cc1` (mixture of isomers), the EC50 (Hepatitis C virus [1]; Hepatitis C virus, HBI10A) was 7.7 µM, the “Ratio CC50/EC50” value [3] was over 2.5 and the CC50 [2] was over 20 µM.
In the case of `CCOC(=O)[C@H](C)NP(=O)(OC[C@H]1O[C@@H](n2ccc(N)nc2=O)[C@](C)(O)[C@@H]1O)Oc1ccccc1C` (stereo partly specified), the EC50 (Hepatitis C virus [1]; Hepatitis C virus, HBI10A) is reported as 0.18 µM, the “Ratio CC50/EC50” value [3] is reported as 50 and the CC50 [2] is reported as 9 µM.
In the case of `CCCC(CCC)COC(=O)[C@H](C)NP(=O)(O)OC[C@H]1O[C@@H](n2ccc(N)nc2=O)[C@](C)(O)[C@@H]1O`, the concentration [11] is reported as 6 µM, the EC50 (Hepatitis C virus [1]; Hepatitis C virus, HBI10A) is reported as 8.2 µM and the concentration (Liver [9]) is reported as 5 µM. The concentration (Liver [12]) was 2.9 µM, the concentration [13] was 4.1 µM and the CC50 [2] was over 100 µM. The AUC (Hamster) was 700 µM·h and the Drug uptake [10] was 39 µM.
Compound `COCCCOC(=O)[C@H](C)NP(=O)(OC[C@H]1O[C@@H](n2ccc(N)nc2=O)[C@](C)(O)[C@@H]1O)Oc1ccccc1` (stereo partly specified) has an EC50 (Hepatitis C virus [1]; Hepatitis C virus, HBI10A) of 1.9 µM and a CC50 [2] of over 20 µM.
In the case of `CCOC(=O)[C@H](C)NP(=O)(OCc1ccccc1)OC[C@H]1O[C@@H](n2ccc(N)nc2=O)[C@](C)(O)[C@@H]1O` (stereo partly specified), the EC50 (Hepatitis C virus [1]; Hepatitis C virus, HBI10A) is reported as over 20 µM and the CC50 [2] is reported as over 20 µM.
With `CCCCOC(=O)[C@H](C)NP(=O)(OC[C@H]1O[C@@H](n2ccc(N)nc2=O)[C@](C)(O)[C@@H]1O)Oc1ccccc1Cl` (stereo partly specified) the EC50 (Hepatitis C virus [1]; Hepatitis C virus, HBI10A) was 0.87 µM, the “Ratio CC50/EC50” value [3] was over 23 and the CC50 [2] was over 20 µM.
`CCOC(=O)[C@H](C)NP(=O)(OC[C@H]1O[C@@H](n2ccc(N)nc2=O)[C@](C)(O)[C@@H]1O)Oc1ccc(Cl)cc1` (mixture of isomers) showed an EC50 (Hepatitis C virus [1]; hbi10a) of 1.8 µM.
For `COC(=O)CNP(=O)(OC[C@H]1O[C@@H](n2ccc(N)nc2=O)[C@](C)(O)[C@@H]1O)Oc1ccc(Cl)cc1` (mixture of isomers), the EC50 (Hepatitis C virus [1]; Hepatitis C virus, HBI10A) was 0.8 µM, the “Ratio CC50/EC50” value [3] was over 25 and the CC50 [2] was over 20 µM.
For `CCCCOC(=O)[C@H](C)NP(=O)(OC[C@H]1O[C@@H](n2ccc(N)nc2=O)[C@](C)(O)[C@@H]1O)Oc1ccc(Cl)c2ccccc12` (mixture of isomers), the EC50 (Hepatitis C virus [1]; Hepatitis C virus, HBI10A) was 0.16 µM, the “Ratio CC50/EC50” value [3] was 125 and the CC50 [2] was over 20 µM.
For `CCOC(=O)[C@@H](NP(=O)(OC[C@H]1O[C@@H](n2ccc(N)nc2=O)[C@](C)(O)[C@@H]1O)Oc1ccc(Cl)cc1)c1ccccc1` (mixture of isomers), the EC50 (Hepatitis C virus [1]; Hepatitis C virus, HBI10A) was 7.4 µM, the “Ratio CC50/EC50” value [3] was over 2.5 and the CC50 [2] was over 20 µM.
